{"source": "ChEMBL document CHEMBL2346548", "about": "“Design, synthesis, and structure-activity relationship studies of tryptanthrins as antitubercular agents” (J Nat Prod, 2013)", "key": {"[1]": {"assay": "Tmax in C57BL/6 mouse at 40 mg/kg, po formulated in 20% DMSODMSO, 20% PEG400, 60% (30% HP-beta-CD in water)", "type": "ADME, organism-based", "parameters": "dose 40 mg/kg, route oral", "conditions": "in vivo", "how_it_was_run": "(§1)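 Female C57BL/6 mice, single 40 mg/kg oral gavage; three mice per time point; plasma at 30 min to 24 h, LC-MS; noncompartmental parameters reported as means.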"}, "[2]": {"assay": "AUC (0 to infinity) in C57BL/6 mouse at 40 mg/kg, po formulated in 20% DMSODMSO, 20% PEG400, 60% (30% HP-beta-CD in water)", "type": "ADME, organism-based", "parameters": "dose 40 mg/kg, route oral, time infinity", "conditions": "plasma"}, "[3]": {"assay": "Half life in C57BL/6 mouse at 40 mg/kg, po formulated in 0.1% SLS", "type": "ADME, organism-based", "parameters": "dose 40 mg/kg, route oral", "conditions": "in vivo", "how_it_was_run": "as §1"}, "[4]": {"assay": "Clearance in Sprague-Dawley rat at 5 mg/kg, iv", "type": "ADME, organism-based", "parameters": "dose 5 mg/kg, route intravenous", "conditions": "in vivo", "how_it_was_run": "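Male Sprague-Dawley rats (n = 3), single 5 mg/kg iv dose as solution in PEG300/DMSO 50:50; plasma sampled 0.083–24 h, LC-MS bioanalysis; noncompartmental analysis, means.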"}, "[5]": {"assay": "AUC (0 to infinity) in Sprague-Dawley rat at 20 mg/kg, po", "type": "ADME, organism-based", "parameters": "time infinity, dose 20 mg/kg, route oral", "conditions": "plasma"}, "[6]": {"target": "CYP2C9 (Homo sapiens, UniProt P11712)", "sequence (P11712 whole entry)": "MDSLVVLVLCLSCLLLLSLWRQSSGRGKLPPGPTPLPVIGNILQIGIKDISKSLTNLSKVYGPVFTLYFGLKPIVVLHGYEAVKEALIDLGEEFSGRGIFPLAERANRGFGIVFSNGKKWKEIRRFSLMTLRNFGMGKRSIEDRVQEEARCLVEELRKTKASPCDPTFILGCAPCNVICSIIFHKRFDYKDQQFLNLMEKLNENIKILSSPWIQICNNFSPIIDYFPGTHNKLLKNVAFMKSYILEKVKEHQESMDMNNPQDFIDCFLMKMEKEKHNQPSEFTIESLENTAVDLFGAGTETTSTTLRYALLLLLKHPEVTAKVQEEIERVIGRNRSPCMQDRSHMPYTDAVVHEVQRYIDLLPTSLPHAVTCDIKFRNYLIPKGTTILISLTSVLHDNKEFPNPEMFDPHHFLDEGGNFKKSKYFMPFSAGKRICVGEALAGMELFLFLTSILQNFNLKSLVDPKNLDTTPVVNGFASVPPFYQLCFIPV", "assay": "Inhibition of human recombinant CYP2C9 at 10 uM incubated for 80 mins at 37 degC using 7-methoxy-4-trifluoromethylcoumarin substrate", "type": "ADME", "conditions": "recombinant CYP2C9, probe 7-methoxy-4-trifluoromethylcoumarin"}, "[7]": {"assay": "Permeability across apical to basolateral side in human Caco2 cells incubated for 1 hr at 37 degC by HPLC-MS/MS method", "type": "ADME, cell-based", "conditions": "Caco-2", "how_it_was_run": "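TC7 (Caco-2 subclone) monolayer; 10 μM compound in 1% DMSO in HBSS-MES pH 6.5 on apical donor side, basolateral receiver pH 7.4; shaken 1 h at 37 °C; receiver sampled, HPLC-MS/MS; duplicate means.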"}, "[8]": {"tested_on": "Vero", "assay": "Cytotoxicity against african green monkey Vero cells", "type": "cell-based, Chlorocebus sabaeus", "conditions": "Chlorocebus sabaeus, Vero; read-out: IC50"}, "[9]": {"tested_on": "Mycobacterium tuberculosis", "assay": "Antitubercular activity against Mycobacterium tuberculosis Erdman ATCC 35801 infected in C57BL/6 mouse assessed as viable bacterial load in lung at 200 mg/kg twice daily through gavage 5 days per week for 4 weeks starting on 10th day post-infection (reference value: 6.49 +/- 0.10 log10CFU/lung)", "type": "functional"}, "[10]": {"tested_on": "Salmonella typhimurium", "assay": "Toxicity in Salmonella typhimurium TA100 assessed as compound level per well causing cytotoxicity at 0.25 to 240 ug/well in absence of rat liver S9 fraction", "type": "organism-based", "conditions": "salmonella enterica subsp. enterica serovar typhimurium", "how_it_was_run": "(§2)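 MicroAmes: strains preincubated with or without Aroclor-induced rat liver S9, duplicate wells, six concentrations 0.25–250 μg equivalents/well; DMSO vehicle, 4-nitroquinoline-N-oxide (−S9) and 2-aminoanthracene (+S9) positive controls; revertant colonies counted; cytotoxicity noted as reduced revertants or background lawn; precipitation recorded.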"}, "[11]": {"tested_on": "Salmonella typhimurium", "assay": "Toxicity in Salmonella typhimurium TA100 assessed as compound level per well causing cytotoxicity at 0.25 to 240 ug/well in presence of rat liver S9 fraction", "type": "organism-based", "conditions": "salmonella enterica subsp. enterica serovar typhimurium", "how_it_was_run": "as §2"}, "[12]": {"tested_on": "Salmonella typhimurium", "assay": "Mutagenicity in Salmonella typhimurium TA100 assessed as mean revertant colonies at 0.25 to 240 ug/well in presence of rat liver S9 fraction", "type": "toxicity, organism-based", "conditions": "salmonella enterica subsp. enterica serovar typhimurium", "how_it_was_run": "as §2"}, "[13]": {"tested_on": "Salmonella typhimurium", "assay": "Mutagenicity in Salmonella typhimurium TA100 assessed as mean revertant colonies at 0.25 to 240 ug/well in absence of rat liver S9 fraction", "type": "toxicity, organism-based", "conditions": "salmonella enterica subsp. enterica serovar typhimurium", "how_it_was_run": "as §2"}}, "data": [{"compound": "O=C1C2=Nc3ccccc3CN2c2ccc(Cl)cc21", "values": [{"measurement": "Tmax", "setting": "[1]", "value": 1.5, "unit": "h"}, {"measurement": "AUC(0-inf)", "setting": "[2]", "value": 0.968, "unit": "µg·h/mL"}, {"measurement": "half-life", "setting": "[3]", "value": 3.08, "unit": "h"}, {"measurement": "clearance", "setting": "[4]", "value": 5.57, "unit": "L/h/kg"}, {"measurement": "AUC(0-inf)", "setting": "[5]", "value": 0.3, "unit": "µg·h/mL"}, {"measurement": "inhibition at 80 min, 10 µM", "setting": "[6]", "value": 27, "unit": "%"}, {"measurement": "Papp A→B at 1 h", "setting": "[7]", "value": 608, "unit": "nm/s"}, {"measurement": "IC50", "setting": "[8]", "value": 40, "unit": "mg/L"}, {"measurement": "log10cfu", "setting": "[9]", "value": 6.64}, {"measurement": "Activity", "setting": "[10]", "value": ">= 2.5 ug"}, {"measurement": "Activity", "setting": "[11]", "value": ">= 2.5 ug"}, {"measurement": "Activity", "setting": "[12]", "value": "Non-toxic"}, {"measurement": "Activity", "setting": "[13]", "value": "Non-toxic"}]}]}
